Source: ChEMBL document CHEMBL2434947, “Probing structural requirements of positive allosteric modulators of the M4 muscarinic receptor” (J Med Chem, 2013)
The source made the active and inactive calls. The rule behind the calls is not given here.

Experiments:
[1] = biological target: T1, Muscarinic acetylcholine receptor M4 (Homo sapiens) (UniProt P08173); test: Positive allosteric modulation of human muscarinic M4 receptor expressed in CHO Flp-In cells assessed as stimulation of acetylcholine-induced ERK1/2 phosphorylation incubated under green light condition by fluorescence assay relative to control; type: cell-based
T1 sequence (whole entry): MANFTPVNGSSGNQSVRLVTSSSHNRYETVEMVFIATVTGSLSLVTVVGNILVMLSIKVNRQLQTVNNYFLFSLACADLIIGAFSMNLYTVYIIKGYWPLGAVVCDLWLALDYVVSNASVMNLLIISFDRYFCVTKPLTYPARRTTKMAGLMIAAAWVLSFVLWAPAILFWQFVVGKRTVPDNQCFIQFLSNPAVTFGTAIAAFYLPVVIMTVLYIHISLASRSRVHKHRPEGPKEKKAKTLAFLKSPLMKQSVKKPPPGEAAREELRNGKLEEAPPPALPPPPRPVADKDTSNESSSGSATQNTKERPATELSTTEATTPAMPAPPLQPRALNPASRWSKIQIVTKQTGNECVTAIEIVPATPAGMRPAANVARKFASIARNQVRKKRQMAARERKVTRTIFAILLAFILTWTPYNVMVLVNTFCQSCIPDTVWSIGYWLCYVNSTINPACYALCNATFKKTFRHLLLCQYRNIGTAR
Procedure, shortened: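 ERK1/2 phosphorylation in intact FlpIn-CHO cells stably expressing human M4 mAChR. Modulator was titrated at a fixed EC20 concentration of ACh to give empirical EC50 and Emax (EM′). The incubation time was taken from prior time-course assays of peak phosphorylation. Mean ± SEM from at least three experiments performed in duplicate.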

[2] = biological target: T1, Muscarinic acetylcholine receptor M4 (Homo sapiens); test: Displacement of [3H]NMS from human muscarinic M4 receptor expressed in CHO Flp-In cells after 4 hrs by scintillation counting analysis; type: cell-based
[3] = biological target: T1, Muscarinic acetylcholine receptor M4 (Homo sapiens); test: Binding affinity to human muscarinic M4 receptor expressed in CHO Flp-In cells; type: cell-based
Procedure, shortened: (§1)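 Intact FlpIn-CHO cells stably expressing human M4 mAChR; ERK1/2 phosphorylation read-out. A time course first set the incubation time of peak phosphorylation, and concentration-response curves were run at that time. Modulator was titrated against ACh. pKB (allosteric site affinity), τB and composite cooperativity αβ came from an operational model of allosterism. Mean ± SEM from at least three experiments in duplicate.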

[4] = biological target: T2, Muscarinic acetylcholine receptor M4 (Homo sapiens, UniProt P08173); test: Positive allosteric modulation of human muscarinic M4 receptor expressed in CHO Flp-In cells assessed as stimulation of acetylcholine-induced ERK1/2 phosphorylation incubated under green light condition by fluorescence assay; type: cell-based; procedure, shortened: as §1
T2 sequence (P08173 whole entry): T1 sequence (whole entry)

[5] = biological target: T1, Muscarinic acetylcholine receptor M4 (Homo sapiens); test: Positive allosteric modulation of human muscarinic M4 receptor expressed in CHO Flp-In cells assessed as stimulation of acetylcholine-induced ERK1/2 phosphorylation incubated under green light condition by fluorescence assay

SMILES: COc1ccccc1CNC(=O)CSc1nc(C)cc(C)c1C#N
- Activity [1]: inactive

SMILES: Cc1cc(C)c2c(N)c(C(=O)NCc3cccc(F)c3F)sc2n1
- Activity [2]: inactive
- Emax [1]: 91%
- Kb [3]: 1720 nM
- pKb [3]: 5.76
- EC50 ([4]; read-out: EC50): 110 nM

SMILES: COc1ccc(CNC(=O)c2sc3nc(C)cc(C)c3c2N)cc1F
- Activity [2]: inactive
- Emax [1]: 95%
- Kb [3]: 2580 nM
- pKb [3]: 5.59
- EC50 ([4]; read-out: EC50): 100 nM

SMILES: COc1cc(F)c(CNC(=O)c2sc3nc(C)cc(C)c3c2N)cc1F.Cl
- Emax [1]: inactive
- KB [3]: inactive
- Activity [5]: inactive
- EC50 [4]: Not Active

SMILES: COc1ccc(CNC(=O)c2sc3nc(C)cc(C)c3c2N)cc1OC.Cl
- Emax [1]: inactive
- KB [3]: inactive
- Activity [5]: inactive
- EC50 [4]: Not Active

SMILES: Cc1cc(C)c2c(N)c(C(=O)NCc3ccccc3F)sc2n1
- Emax [1]: 92%
- Kb [3]: 1170 nM
- pKb [3]: 5.93
- EC50 ([4]; read-out: EC50): 130 nM

SMILES: COc1ccc(CNC(=O)CSc2nc(C)cc(C)c2C#N)cc1
- Activity [1]: inactive

SMILES: COc1ccc(CNC(=O)c2sc3nc(C)cc(C)c3c2N)c(F)c1
- Emax [1]: 56%
- Kb [3]: 1820 nM
- pKb [3]: 5.74
- EC50 ([4]; read-out: EC50): 350 nM

SMILES: COc1ccc(CNC(=O)c2sc3nc(C)cc(C)c3c2N)cc1
- Activity [2]: inactive
- Emax [1]: 85%

SMILES: Cc1cc(C)c(C#N)c(SCC(=O)NCc2cc(F)ccc2F)n1
- Activity [1]: inactive

SMILES: Cc1cc(C)c(C#N)c(SCC(=O)NCc2cc(F)c(F)cc2F)n1
- Activity [1]: inactive

SMILES: COc1ccccc1CNC(=O)c1sc2nc(C)cc(C)c2c1N.Cl
- Emax [1]: inactive
- KB [3]: inactive
- Activity [5]: inactive
- EC50 [4]: Not Active

SMILES: Cc1cc(C)c2c(N)c(C(=O)NCc3ccc(F)cc3)sc2n1
- Activity [2]: inactive
- Emax [1]: 98%
- Kb [3]: 2520 nM
- pKb [3]: 5.6
- EC50 ([4]; read-out: EC50): 220 nM

SMILES: COc1cc(CNC(=O)CSc2nc(C)cc(C)c2C#N)cc(OC)c1
- Activity [1]: inactive

SMILES: COc1cc(CNC(=O)c2sc3nc(C)cc(C)c3c2N)cc(OC)c1.Cl
- Emax [1]: inactive
- KB [3]: inactive
- Activity [5]: inactive
- EC50 [4]: Not Active

SMILES: Cc1cc(C)c(C#N)c(SCC(=O)NCc2cccc(F)c2)n1
- Activity [1]: inactive

SMILES: COc1ccc(CNC(=O)c2sc3nc(C)cc(C)c3c2N)c(F)c1F
- Activity [2]: inactive
- Emax [1]: 89%
- Kb [3]: 1880 nM
- pKb [3]: 5.73
- EC50 ([4]; read-out: EC50): 240 nM

SMILES: Cc1cc(C)c2c(N)c(C(=O)NCc3cc(F)c(F)cc3F)sc2n1
- Emax [1]: 83%
- Kb [3]: 2320 nM
- pKb [3]: 5.63
- EC50 ([4]; read-out: EC50): 580 nM

SMILES: COc1cccc(CNC(=O)c2sc3nc(C)cc(C)c3c2N)c1
- Emax [1]: 92%
- Kb [3]: 11400 nM
- pKb [3]: 4.95
- EC50 ([4]; read-out: EC50): 560 nM

SMILES: Cc1cc(C)c(C#N)c(SCC(=O)NCc2ccccc2F)n1
- Activity [1]: inactive

SMILES: COc1ccc(CNC(=O)CSc2nc(C)cc(C)c2C#N)c(F)c1F
- Activity [1]: inactive

SMILES: Cc1cc(C)c2c(N)c(C(=O)NCc3cccc(F)c3)sc2n1
- Activity [2]: inactive
- Emax [1]: 98%
- Kb [3]: 6240 nM
- pKb [3]: 5.21
- EC50 ([4]; read-out: EC50): 310 nM

SMILES: Cc1cc(C)c2c(N)c(C(=O)NCc3cc(F)ccc3F)sc2n1
- Emax [1]: 85%
- Kb [3]: 1690 nM
- pKb [3]: 5.77
- EC50 ([4]; read-out: EC50): 130 nM

SMILES: Cc1cc(C)c2c(N)c(C(=O)NCc3cc(F)cc(F)c3F)sc2n1
- Emax [1]: 85%
- Kb [3]: 1290 nM
- pKb [3]: 5.89
- EC50 ([4]; read-out: EC50): 140 nM

SMILES: COc1cc(CNC(=O)c2sc3nc(C)cc(C)c3c2N)cc(OC)c1OC.Cl
- Emax [1]: inactive
- KB [3]: inactive
- Activity [5]: inactive
- EC50 [4]: Not Active

SMILES: COc1cccc(CNC(=O)CSc2nc(C)cc(C)c2C#N)c1
- Activity [1]: inactive
